# From ChEMBL document CHEMBL3124758, “Toward new classes of potent antibiotics: synthesis and antimicrobial activity of novel metallosaldach-imidazolium salts” (2014)
# Calls of active or inactive are those of the source. No cut-off for these calls is given here.
# Assays:
# Candida albicans = assay: Antifungal activity against Candida albicans NCIM 3100 after 72 hrs by broth micro-dilution method; type: functional
# Summary of the method: (§1)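 Aqueous compound solutions, 2.5 to 20 mg/mL, 100 µL per 4 mm well in nutrient agar seeded from nutrient broth culture (1 cm3 broth with 9 cm3 agar at 45 °C). Plates incubated 72 h at 28 °C and clear-zone diameter measured. MIC taken from inhibition at four concentration levels. Duplicate, repeated twice, modal values. Amphotericin B standard.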
# Aspergillus flavus = assay: Antifungal activity against Aspergillus flavus after 72 hrs by broth micro-dilution method; type: functional; summary of the method: as §1
# Bacillus subtilis = assay: Antibacterial activity against Bacillus subtilis after 72 hrs by broth micro-dilution method; type: functional
# Summary of the method: (§2)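 Compounds dissolved in H2O and tested at 2.5, 5, 10 and 20 mg/mL. Each strain was seeded in 1 cm3 nutrient broth, mixed with 9 cm3 melted (45 °C) nutrient agar and poured; 4 mm wells were cut. 100 µL compound solution per well, incubated 72 h at 37 °C, and inhibition zone diameter measured. MIC derived from % inhibition at the four levels. Duplicate, repeated twice; modal values. Ampicillin reference.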
# Staphylococcus aureus = assay: Antibacterial activity against Staphylococcus aureus ATCC 25923 after 72 hrs by broth micro-dilution method; type: functional; conditions: ATCC 25923, 72 h; summary of the method: as §2
# Escherichia coli = assay: Antibacterial activity against Escherichia coli ATCC 25922 after 72 hrs by broth micro-dilution method; conditions: ATCC 25922, 72 h
# Pseudomonas aeruginosa = assay: Antibacterial activity against Pseudomonas aeruginosa ATCC 27853 after 72 hrs by broth micro-dilution method; conditions: ATCC 27853, 72 h
"MIC (Candida albicans; NCIM 3100, 72 h) [µg/mL]",MIC (Aspergillus flavus),MIC (Bacillus subtilis) [µg/mL],MIC (Staphylococcus aureus) [µg/mL],MIC (Escherichia coli) [µg/mL],MIC (Pseudomonas aeruginosa) [µg/mL],Compound,MIC (Candida albicans)
> 250,inactive,11.2,16.2,16.7,> 5000,CCCCn1cc[n+](Cc2ccc(O)c(/C=N/[C@@H]3CCCC[C@H]3/N=C/c3cc(C[n+]4ccn(CCCC)c4)ccc3O)c2)c1.[Cl-].[Cl-] (relative stereo),
55.5,inactive,12.1,14.9,13.3,> 10000,Cc1[nH]cc[n+]1Cc1cc(/C=N/[C@@H]2CCCC[C@H]2/N=C/c2cc(C[n+]3cc[nH]c3C)cc(C(C)(C)C)c2O)c(O)c(C(C)(C)C)c1.[Cl-].[Cl-] (relative stereo),
> 250,inactive,16,18.4,> 250,> 10000,CCn1cc[n+](Cc2cc(/C=N/[C@@H]3CCCC[C@H]3/N=C/c3cc(C[n+]4ccn(CC)c4)cc(C(C)(C)C)c3O)c(O)c(C(C)(C)C)c2)c1.[Cl-].[Cl-] (relative stereo),
85.2,inactive,16.4,16,12.2,> 5000,CCCCn1cc[n+](Cc2cc(/C=N/[C@@H]3CCCC[C@H]3/N=C/c3cc(C[n+]4ccn(CCCC)c4)cc(C(C)(C)C)c3O)c(O)c(C(C)(C)C)c2)c1.[Cl-].[Cl-] (relative stereo),

# The remaining lines, values behind:
Compound,"MIC (Candida albicans; NCIM 3100, 72 h) [µg/mL]",MIC (Aspergillus flavus),MIC (Bacillus subtilis) [µg/mL],MIC (Staphylococcus aureus) [µg/mL],MIC (Escherichia coli) [µg/mL],MIC (Pseudomonas aeruginosa) [µg/mL],MIC (Candida albicans)
Cc1[nH]cc[n+]1Cc1ccc(O)c(/C=N/[C@@H]2CCCC[C@H]2/N=C/c2cc(C[n+]3cc[nH]c3C)ccc2O)c1.[Cl-].[Cl-] (relative stereo),> 250,inactive,17.5,17.6,17.1,> 10000,
CCn1cc[n+](Cc2ccc(O)c(/C=N/[C@@H]3CCCC[C@H]3/N=C/c3cc(C[n+]4ccn(CC)c4)ccc3O)c2)c1.[Cl-].[Cl-] (relative stereo),> 250,inactive,15.2,> 250,> 250,> 10000,
C[C@@H]1[C@H](O)[C@@H](C)/C=C/C=C/C=C/C=C/C=C/C=C/C=C/[C@H](O[C@@H]2O[C@H](C)[C@@H](O)[C@H](N)[C@@H]2O)C[C@@H]2O[C@](O)(C[C@@H](O)C[C@@H](O)[C@H](O)CC[C@@H](O)C[C@@H](O)CC(=O)O[C@H]1C)C[C@H](O)[C@H]2C(=O)O [AMPHOTERICIN B],80,40 µg/mL,,,,,
CC1(C)S[C@@H]2[C@H](NC(=O)[C@H](N)c3ccccc3)C(=O)N2[C@H]1C(=O)O [AMPICILLIN],,inactive,20,12.5,15,> 1000,inactive
